System: Shc1 phosphorylated at Tyr239 and Tyr240 in MCF10A cells
Test: Immunoblot of dual Shc1 phosphorylation in MCF10A cells
Type: cell-based
Settings: 1ng/mL EGF, 3 min
How it was run: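 MCF10A cells (STR-authenticated, mycoplasma-free) were kept in HuMEC medium and held 16 h in growth-factor-free medium before pretreatment with test compound and EGF stimulation. Cells were lysed in RIPA buffer containing protease and phosphatase inhibitors. Lysates were separated by SDS-PAGE, transferred to nitrocellulose and immunoblotted with phospho-Shc and total Shc antibodies.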

B1: EGF: EGF, used at 1ng/mL to stimulate MCF10A cells (protein, UniProt P01133 23-1207, looked up)
Pro-epidermal growth factor: PQHWSCPEGTLAGNGNSTCVGPAPFLIFSHGNSIFRIDTEGTNYEQLVVDAGVSVIMDFHYNEKRIYWVDLERQLLQRVFLNGSRQERVCNIEKNVSGMAINWINEEVIWSNQQEGIITVTDMKGNNSHILLSALKYPANVAVDPVERFIFWSSEVAGSLYRADLDGVGVKALLETSEKITAVSLDVLDKRLFWIQYNREGSNSLICSCDYDGGSVHISKHPTQHNLFAMSLFGDRIFYSTWKMKTIWIANKHTGKDMVRINLHSSFVPLGELKVVHPLAQPKAEDDTWEPEQKLCKLRKGNCSSTVCGQDLQSHLCMCAEGYALSRDRKYCEDVNECAFWNHGCTLGCKNTPGSYYCTCPVGFVLLPDGKRCHQLVSCPRNVSECSHDCVLTSEGPLCFCPEGSVLERDGKTCSGCSSPDNGGCSQLCVPLSPVSWECDCFPGYDLQLDEKSCAASGPQPFLLFANSQDIRHMHFDGTDYGTLLSQQMGMVYALDHDPVENKIYFAHTALKWIERANMDGSQRERLIEEGVDVPEGLAVDWIGRRFYWTDRGKSLIGRSDLNGKRSKIITKENISQPRGIAVHPMAKRLFWTDTGINPRIESSSLQGLGRLVIASSDLIWPSGITIDFLTDKLYWCDAKQSVIEMANLDGSKRRRLTQNDVGHPFAVAVFEDYVWFSDWAMPSVMRVNKRTGKDRVRLQGSMLKPSSLVVVHPLAKPGADPCLYQNGGCEHICKKRLGTAWCSCREGFMKASDGKTCLALDGHQLLAGGEVDLKNQVTPLDILSKTRVSEDNITESQHMLVAEIMVSDQDDCAPVGCSMYARCISEGEDATCQCLKGFAGDGKLCSDIDECEMGVPVCPPASSKCINTEGGYVCRCSEGYQGDGIHCLDIDECQLGEHSCGENASCTNTEGGYTCMCAGRLSEPGLICPDSTPPPHLREDDHHYSVRNSDSECPLSHDGYCLHDGVCMYIEALDKYACNCVVGYIGERCQYRDLKWWELRHAGHGQQQKVIVVAVCVVVLVMLLLLSLWGAHYYRTQKLLSKNPKNPYEESSRDVRSRRPADTEDGMSSCPQPWFVVIKEHQDLKNGGQPVAGEDGQAADGSMQPTSWRQEPQLCGMGTEQGCWIPVSSDKGSCPQVMERSFHMPSYGTQTLEGGVEKPHSLLSANPLWQQRALDPPHQMELTQ
modifications: Pro-epidermal growth factor
EGF-stimulated phosphorylation of Shc1 at both Tyr239 and Tyr240: significant phosphorylation of both Tyr239 and Tyr240 was detected
